FLuc inh counter – inhibits firefly luciferase, flagging false hits in luciferase inhibition screens; ATPLite firefly luciferase biochemical luminescence, 10 min; P08659; hit rate 1.5% among 200,000; inhibition, % at 10 µM;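 active means inhibition above about 50% when tested at 10 µM, limit read from the data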
Target sequence (P08659 whole entry, looked up): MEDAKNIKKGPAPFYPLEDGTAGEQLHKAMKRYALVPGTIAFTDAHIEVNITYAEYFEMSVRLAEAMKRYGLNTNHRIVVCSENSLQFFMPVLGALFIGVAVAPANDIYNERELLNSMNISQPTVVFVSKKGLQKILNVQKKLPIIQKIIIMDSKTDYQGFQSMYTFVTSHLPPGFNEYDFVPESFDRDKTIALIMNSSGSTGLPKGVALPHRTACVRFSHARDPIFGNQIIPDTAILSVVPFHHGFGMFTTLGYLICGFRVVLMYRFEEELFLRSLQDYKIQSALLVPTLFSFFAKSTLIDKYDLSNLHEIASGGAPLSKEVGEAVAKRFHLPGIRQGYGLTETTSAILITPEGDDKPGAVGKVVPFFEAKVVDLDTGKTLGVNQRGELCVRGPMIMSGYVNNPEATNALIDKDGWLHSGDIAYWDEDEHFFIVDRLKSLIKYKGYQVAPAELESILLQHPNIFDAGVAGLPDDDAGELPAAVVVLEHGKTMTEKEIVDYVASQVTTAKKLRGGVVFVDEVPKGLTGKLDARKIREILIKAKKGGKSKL
STAT1 act – increases IFN-gamma driven STAT1 reporter signal; NIH 3T3 STAT1-luciferase reporter, luminescence; 100% = IFN-gamma alone, no compound; activation (% of control), % at 5.5 µM; hit rate 2.6% among 200,000; AID 932;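 active means activation above the screen-wide mean activation plus 3 SD, cut at about 130% in these data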
Rad51 HR inh – Rad51 (human) homologous recombination inhibition | Q06609 | hRad51 DNA strand exchange, fluorescence dequenching | inhibition, % at 10 µM | hit rate 0.085% among 200,000;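 active means inhibition above 40% at the single screening dose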
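Test system: preformed human Rad51 ssDNA filaments. Compound dosing: single dose, 10 µM final compound. Incubation: filaments 15 min 37 °C, then compound 30 min. Technique: FRET fluorescence dequenching, excitation 485 nm, emission 520 nm. Read-out basis: percent inhibition from fluorescence, normalised to plate control and blank means. Benchmarks: plate controls and plate blanks.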
FLuc act counter – firefly luciferase counter-screen for stimulation assays; P08659; ATPlite luciferase biochemical, luminescence, 10 min; 0 = ATP-free wells, 1 = DMSO control; activation factor at 10 µM; 200,000 tested, under 10 active; AID 1027;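 active means luciferase activation factor, scaled between plate controls, of at least 2 with compound at 10 µM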
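Material: Luciferase/luciferin reagent mix; Doses: test compounds dosed from 2 mM stocks in 100% DMSO; Schedule: 10 min incubation after luciferase reagent addition, room temperature; Measured by: luminescence from luciferase reaction; Read-out: luminescence gain marking luciferase activators.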
NF-kB neuron act – compounds increasing NF-kB expression in human neuronal cells. NF-kB reporter expression; stronger effect = higher value. fold change at 12.5 µM. hit rate 1.6% among 190,000; in the data active means fold change above about 3.3
APP 5'UTR act – activates APP 5'UTR luciferase reporter; activation, % at 2 µM; SH-SY5Y APP 5'UTR luciferase reporter, luminescence; zero percent = DMSO vehicle wells; AID 1276; hit rate 1% among 190,000;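 active means activation above a set limit, based on mean plus 3 SD of controls, cut at about 140% in these data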
Large screens that a line does not name were inactive. An excerpt weighted towards active compounds, which were near 3.9% of everything screened.

Cc1ccc(NC(=S)N2CCCC(c3nc4ccccc4[nH]3)C2)cc1 (stereo not drawn)	none
CCn1c(-c2cc(-c3ccc(C)c(C)c3)nc3ccccc23)n[nH]c1=S	FLuc inh counter 53
O=c1[nH]c(CSc2ccccn2)nc2c1oc1ccccc12	FLuc inh counter 60.9
O=C(Nc1cccnc1)c1ccc(-c2ccc(Cl)cc2)o1	FLuc inh counter 66
N/C(=N\OC(=O)Cc1ccccc1)c1ccccc1Cl	STAT1 act 147.4
CN(C(=O)COc1ccc(Cl)cc1)c1nnc(C23CC4CC(CC(C4)C2)C3)s1	none
O=C(Nc1nnc(C2CCCCC2)s1)c1ccco1	STAT1 act 130
N#Cc1ccc(OCc2noc(-c3ccsc3)n2)cc1	none (no result: FLuc inh counter, STAT1 act, FLuc act counter, NF-kB neuron act, APP 5'UTR act)
CCc1ccc(C2c3[nH]c4ccccc4c3CCN2C(=O)c2ccc(=O)n(C)n2)cc1 (stereo not drawn)	none
COc1cc(CC(=O)OCC(=O)Nc2cc([N+](=O)[O-])ccc2Cl)cc(OC)c1OC	none
COc1cccc2sc(Nc3nc(-c4ccccn4)cs3)nc12	STAT1 act 136
Cc1cccc(OCCn2c(=O)n(C)c3ccccc32)c1	STAT1 act 142.7, NF-kB neuron act 3.64
CCc1ccc2oc(-c3ccc(OC)cc3)cc(=Nc3c(C)n(C)n(-c4ccccc4)c3=O)c2c1	APP 5'UTR act 172.8
COC(=O)c1ccccc1NC(=O)c1noc2c1CCCC2	none
O=C(NCc1cccnc1)C(=O)Nc1nccs1	none
Cc1cccc(NC(=S)NNC(=O)c2ccc3c(c2)OCO3)c1	FLuc inh counter 79.1
O=c1c2ccccc2ncn1CCOCCOc1ccc([N+](=O)[O-])cc1	STAT1 act 129
Cc1ccc(-c2nc(NC(=O)c3cc(C(C)(C)C)nn3C)sc2C)cc1Cl	none (no result: FLuc inh counter, STAT1 act, FLuc act counter, NF-kB neuron act, APP 5'UTR act)
CC12COC3(C(=O)Nc4ccc5ccccc5c4)CC1CCC32C (stereo not drawn)	STAT1 act 144
CN(C)c1ccc(/C=c2\sc3n(c2=O)CCCN=3)cc1	FLuc inh counter 84, STAT1 act 150, NF-kB neuron act 5.7, APP 5'UTR act 142
O=C(CCc1ccccc1)Nc1ccc(Cl)cn1	STAT1 act 130
Cc1ccc(CN2CN(S(=O)(=O)c3cccs3)c3nc4ccccc4nc32)cc1	STAT1 act 141.5, NF-kB neuron act 6.43 (no result: Rad51 HR inh)
Clc1cc(Cl)c(OCc2nc(-c3ccccn3)no2)cc1Cl	STAT1 act 132.4, NF-kB neuron act 5.23
CSc1nc2ccc3nc(NC(=O)c4ccccc4)sc3c2s1	STAT1 act 139.2
CN(C)c1ccc(C=Nc2ccccc2C(N)=O)cc1	FLuc inh counter 89, STAT1 act 135, NF-kB neuron act 3.7, APP 5'UTR act 166 (no result: Rad51 HR inh)
C=CCN1C(=O)C(CC(=O)Nc2ccccc2)N(Cc2ccccn2)C1=S (stereo not drawn)	none
Cc1ccc(-c2csc(NC(=O)/C=C/c3ccco3)c2C(=O)O)cc1	FLuc inh counter 64.2, STAT1 act 137.7
N/C(=N\OC(=O)c1cc([N+](=O)[O-])ccc1Cl)c1ccccn1	none (no result: FLuc inh counter, STAT1 act, FLuc act counter, NF-kB neuron act, APP 5'UTR act)
CC(=O)c1cnc2cc(C)nn2c1C	none
CCOC(=O)c1ccc(CC2S/C(=C(\C#N)C(C)=O)NC2=O)cc1 (stereo not drawn)	NF-kB neuron act 3.48
Fc1ccc(NC(=S)Nc2nccs2)cc1	NF-kB neuron act 9.1
O=C(NC(=S)NCc1ccc(-c2nc3ccccc3s2)cc1)c1ccco1	none
COc1cc(/C=N/n2c(C)n[nH]c2=S)ccc1OCc1ccc(F)cc1	STAT1 act 129.4 (no result: Rad51 HR inh)
CCN(CC)S(=O)(=O)c1cc(C(=O)Nc2ccc(Cl)cn2)ccc1C	STAT1 act 135, APP 5'UTR act 183
CCSc1ncnc2c1oc1ccccc12	none
CC(=O)Oc1ccccc1N(C(C)=O)S(=O)(=O)c1cccc([N+](=O)[O-])c1	none
Cc1ccc2c(c1)sc(=NC(=O)c1cccs1)n2C	FLuc inh counter 94.6, APP 5'UTR act 219.8
COC(=O)c1ccc(-n2c(C)cc(C(=O)CSc3ccc(NC(C)=O)cc3)c2C)cc1	none
COc1cc(/C=C2/C(=O)c3cccc([N+](=O)[O-])c3C2=O)c(Br)cc1O	FLuc inh counter 64
Cc1ccc(-n2nc3ccc(N)cc3n2)cc1	FLuc inh counter 76, STAT1 act 150
Fc1ccccc1/C=N/Nc1ncnc2nc[nH]c12	STAT1 act 137 (no result: Rad51 HR inh)
CN1CCN(C(=S)NC(=O)c2ccco2)CC1	none
Cc1cc(Br)ccc1OCCCCN1CCC(C)CC1	none

From PubChem BioAssay
